Our source for the log10cfu and Activity values is ChEMBL document CHEMBL3297702, “Improving photodynamic inactivation of bacteria in dentistry: highly effective and fast killing of oral key pathogens with novel tooth-colored type-II photosensitizers” (J Med Chem, 2014).

Series [1] relates to Actinomyces naeslundii. The series can be described thus: Photodynamic inactivation of Actinomyces naeslundii T14V assessed as reduction of log10 CFU at 10 uM incubated prior to irradiation with 25 j/cm'2 for 20 secs measured after 48 hrs by agar plating method (reference value: <1 no unit). Type of series: functional. In short, it runs like this:
(§1)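 A. naeslundii T14V grown overnight at 37 °C, shaken, aerobically in BHI broth. Harvested at stationary phase, resuspended in PBS to 10^7–10^8 bacteria/mL (OD600). Mixed 1:1 with PS (final 0–250 µM) or water, 10 s incubation, then blue photopolymerizer light (1260 ± 50 mW/cm2) or dark. Tenfold dilutions plated on blood agar, aerobic 37 °C 48 h, CFU counted; medians of three independent experiments in triplicate.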

The test system of series [2] is Aggregatibacter actinomycetemcomitans. Briefly: Photodynamic inactivation of Aggregatibacter actinomycetemcomitans ATCC 43718 assessed as reduction of log10 CFU at 100 uM incubated prior to irradiation with 50 j/cm'2 for 40 secs measured after 48 hrs by agar plating method (reference value: <1 no unit). Type of series: functional, Y4. In short, it runs like this:
(§2)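 A. actinomycetemcomitans ATCC 43718 cultured overnight in BHI broth under anaerobic conditions, 37 °C with shaking. Stationary-phase cells were spun down, taken up in PBS to 10^7–10^8/mL, and combined 1:1 with PS (final 0–250 µM) or water. After 10 s they were irradiated at 1260 ± 50 mW/cm2 or kept dark. Serial dilutions went onto BHI agar, incubated anaerobically at 37 °C for 48 h, and CFU were scored. Results are medians from 3 experiments × triplicate versus untreated controls.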

The test system is the same in series [3]. Briefly: Photodynamic inactivation of Aggregatibacter actinomycetemcomitans ATCC 43718 assessed as reduction of log10 CFU at 10 uM incubated prior to irradiation with 50 j/cm'2 for 40 secs measured after 48 hrs by agar plating method (reference value: <1 no unit). Type of series: functional, Y4. In short, it runs like this:
as §2

The test system of series [4] is Streptococcus mutans. Briefly: Photodynamic inactivation of Streptococcus mutans ATCC 25175 assessed as reduction of log10 CFU at 100 uM incubated prior to irradiation with 50 j/cm'2 for 40 secs measured after 48 hrs by agar plating method (reference value: <1 no unit). Type of series: functional.
The test system of series [5] is Streptococcus mutans. The series can be described thus: Photodynamic inactivation of Streptococcus mutans ATCC 25175 assessed as reduction of log10 CFU at 10 uM incubated prior to irradiation with 150 j/cm'2 for 120 secs measured after 48 hrs by agar plating method (reference value: <1 no unit). It is filed as functional.
Series [6] has as its system Enterococcus faecalis. The series can be described thus: Toxicity in Enterococcus faecalis ATCC 29212 assessed as reduction of log10 CFU at 1 to 250 uM incubated for 10 secs under dark condition measured after 24 hrs by agar plating method. The following applies: in vivo. It is filed as organism-based. In short, it runs like this:
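Dark controls. Overnight BHI cultures (EF, SM, AN aerobic; AA anaerobic; 37 °C) were washed into PBS at 10^7–10^8 cells/mL. They were mixed 1:1 with photosensitizer at final 0–250 µM and incubated 10 s, 7.5 min or 15 min, then kept in the dark for 20, 40 or 120 s. Tenfold dilutions were plated: EF on Mueller-Hinton agar, aerobic 24 h; SM on BHI agar, aerobic 48 h; AN on blood agar, aerobic 48 h; AA on BHI agar, anaerobic 48 h; all at 37 °C. CFU were compared with untreated controls; medians of three independent experiments in triplicate.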

For series [7], the system named is Streptococcus mutans. The series can be described thus: Photodynamic inactivation of Streptococcus mutans ATCC 25175 assessed as reduction of log10 CFU at 5 uM incubated prior to irradiation with 150 j/cm'2 for 120 secs measured after 48 hrs by agar plating method (reference value: <1 no unit). It is filed as functional.
Series [8] has as its system Actinomyces naeslundii. The series can be described thus: Photodynamic inactivation of Actinomyces naeslundii T14V assessed as reduction of log10 CFU at 1 uM incubated prior to irradiation with 25 j/cm'2 for 20 secs measured after 48 hrs by agar plating method (reference value: <1 no unit). Type of series: functional. In short, it runs like this: as §1
Series [9] concerns Actinomyces naeslundii. The series can be described thus: Photodynamic inactivation of Actinomyces naeslundii T14V assessed as reduction of log10 CFU at 100 uM incubated prior to irradiation with 25 j/cm'2 for 20 secs measured after 48 hrs by agar plating method (reference value: <1 no unit). It is filed as functional. In short, it runs like this:
as §1

The subject of series [10] is Streptococcus mutans. Briefly: Photodynamic inactivation of Streptococcus mutans ATCC 25175 assessed as reduction of log10 CFU at 1 uM incubated prior to irradiation with 150 j/cm'2 for 120 secs measured after 48 hrs by agar plating method (reference value: <1 no unit). Type of series: functional.
The subject of series [11] is Actinomyces naeslundii. The series can be described thus: Photodynamic inactivation of Actinomyces naeslundii T14V assessed as reduction of log10 CFU at 100 uM incubated prior to irradiation with 50 j/cm'2 for 40 secs measured after 48 hrs by agar plating method (reference value: <1 no unit). It is filed as functional. In short, it runs like this: as §1
The test system of series [12] is Aggregatibacter actinomycetemcomitans. Briefly: Photodynamic inactivation of Aggregatibacter actinomycetemcomitans ATCC 43718 assessed as reduction of log10 CFU at 100 uM incubated prior to irradiation with 150 j/cm'2 for 120 secs measured after 48 hrs by agar plating method relative to control. Type of series: functional, Y4. In short, it runs like this:
as §2

For series [13] the test system is unchanged. Briefly: Photodynamic inactivation of Aggregatibacter actinomycetemcomitans ATCC 43718 assessed as reduction of log10 CFU at 1 to 250 uM incubated prior to irradiation with 150 j/cm'2 for 120 secs measured after 48 hrs by agar plating method. The following applies: Y4. It is filed as functional. In short, it runs like this:
as §2

The test system of series [14] is Enterococcus faecalis. Briefly: Photodynamic inactivation of Enterococcus faecalis ATCC 29212 assessed as reduction of log10 CFU at 1 to 250 uM preincubated for 10 secs followed by irradiation with 50 j/cm'2 for 40 secs measured after 24 hrs by agar plating method. Type of series: functional, organism-based. In a few lines: (§3)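 E. faecalis ATCC 29212, aerobic overnight BHI culture at 37 °C, was harvested at stationary phase and suspended in PBS at 10^7–10^8 bacteria/mL. It was mixed 1:1 with PS to 0–250 µM final, held 10 s, then illuminated (1260 ± 50 mW/cm2) or kept dark. Dilutions were plated on Mueller-Hinton agar, aerobic 37 °C 24 h, CFU counted. Medians of three independent triplicate experiments, referred to untreated controls.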

Series [15] deals with Enterococcus faecalis. Briefly: Photodynamic inactivation of Enterococcus faecalis ATCC 29212 assessed as reduction of log10 CFU at 1 to 250 uM preincubated for 10 secs followed by irradiation with 150 j/cm'2 for 120 secs measured after 24 hrs by agar plating method. It is filed as functional, organism-based. In short, it runs like this: as §3
Series [16] has as its system Actinomyces naeslundii. Briefly: Photodynamic inactivation of Actinomyces naeslundii T14V assessed as reduction of log10 CFU at 1 to 250 uM preincubated for 10 secs followed by irradiation with 25 j/cm'2 for 20 secs measured after 48 hrs by agar plating method. It is filed as functional, organism-based. In a few lines: as §1
For series [17], the system named is Actinomyces naeslundii. Briefly: Photodynamic inactivation of Actinomyces naeslundii T14V assessed as reduction of log10 CFU at 1 to 250 uM preincubated for 10 secs followed by irradiation with 50 j/cm'2 for 40 secs measured after 48 hrs by agar plating method. Type of series: functional, organism-based. In short, it runs like this:
as §1

The test system of series [18] is Streptococcus mutans. Briefly: Photodynamic inactivation of Streptococcus mutans ATCC 25175 assessed as reduction of log10 CFU at 1 to 250 uM preincubated for 10 secs followed by irradiation with 25 j/cm'2 for 20 secs measured after 48 hrs by agar plating method. It is filed as functional.
The subject of series [19] is Actinomyces naeslundii. The series can be described thus: Photodynamic inactivation of Actinomyces naeslundii T14V assessed as reduction of log10 CFU at 1 to 250 uM preincubated for 10 secs followed by irradiation with 150 j/cm'2 for 120 secs measured after 48 hrs by agar plating method. Type of series: functional, organism-based. In short, it runs like this:
as §1

Activity calls are given as the source filed them. No cut-off for these calls is given here.

On to `C[N+](C)(CCO)CC1=Cc2cccc3cccc(c23)C1=O.[Cl-]`, for which the log10cfu was below 3 in series [1]; above 6 in series [2]; below 3 in series [3]; above 6 in [4]; above 6 in series [5]; below 3 in series [7]. In addition, the log10cfu in series [8] is below 1; in series [9], above 5; in series [10] it was below 1; in series [11], above 5; in [12], above 6. The Activity entry in series [6] is recorded as “Non-toxic”.

For the molecule `O=C1C(C[n+]2ccccc2)=Cc2cccc3cccc1c23.[Cl-]`, the log10cfu in series [1] is above 5; in series [2] it was above 6; in series [3], above 6; in series [4], above 6; in [5] it was above 6; in series [7], above 6. Also, the log10cfu is below 1 in series [8]; above 5 in [9]; below 3 in series [10]; above 5 in [11]; above 6 in [12]. Also, the result in series [13], in [14], in series [15], in series [16], in [17] and in series [18] was Active. In addition, the result in series [19] was Active.

For `C[N+](C)(C)CC1=Cc2cccc3cccc(c23)C1=O.[Cl-]`, the outcome in series [13], in series [14], in [15], in series [16], in [17] and in [18] was Active. The result in series [19] was Active. The Activity entry in series [6] is “Non-toxic”.
